Data as given in ChEMBL document CHEMBL3822362, “Effects of N-Substitutions on the Tetrahydroquinoline (THQ) Core of Mixed-Efficacy μ-Opioid Receptor (MOR)/δ-Opioid Receptor (DOR) Ligands” (J Med Chem, 2016).
Active and inactive are the calls of the source.

Key:
Mu-type opioid receptor [1] = molecular target: T1, Mu-type opioid receptor (Rattus norvegicus, UniProt P33535); assay: Agonist activity at rat MOR transfected in rat C6 cell membranes after 1 hr by [35S]GTPgammaS assay; assay type: functional
In short: (§1)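 Membranes (10–20 μg protein) from cells grown to confluence in DMEM/10% FBS, incubated 1 h at 25 °C in 50 mM Tris-HCl, 100 mM NaCl, 5 mM MgCl2, pH 7.4 with 0.1 nM [35S]GTPγS, 30 μM GDP and varying peptidomimetic concentrations. Filtered on GF/C, counted by scintillation. % stimulation relative to 10 μM DAMGO (MOR), DPDPE (DOR) or U69,593 (KOR).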

[2] = molecular target: T2, Delta-type opioid receptor (Rattus norvegicus, UniProt P33533); assay: Displacement of [3H]diprenorphine from rat DOR transfected in rat C6 cell membranes after 1 hr by liquid scintillation counting
In short: (§2)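 Membranes (20 μg protein/tube) in 50 mM Tris-HCl pH 7.4 with 0.2 nM [3H]diprenorphine and varying peptidomimetic concentrations, 1 h at room temperature to equilibrium. GF/C filtration, five buffer washes, scintillation counting. Nonspecific binding with 10 μM naloxone.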

[3] = molecular target: T2, Delta-type opioid receptor; assay: Agonist activity at rat DOR transfected in rat C6 cell membranes after 1 hr by [35S]GTPgammaS assay; assay type: functional; in short: as §1
[4] = molecular target: Mu-type opioid receptor (Rattus norvegicus) (UniProt P33535); assay: Agonist activity at rat MOR transfected in rat C6 cell membranes at 10 uM after 1 hr by [35S]GTPgammaS assay relative to DAMGO; assay type: functional; in short: as §1
Mu-type opioid receptor [5] = molecular target: T1, Mu-type opioid receptor; assay: Displacement of [3H]diprenorphine from rat MOR transfected in rat C6 cell membranes after 1 hr by liquid scintillation counting; in short: as §2
[6] = molecular target: T3, Kappa-type opioid receptor (Homo sapiens, UniProt P41145); assay: Displacement of [3H]diprenorphine from human KOR expressed in CHO cell membranes after 1 hr by liquid scintillation counting; in short: as §2
Mus musculus [7] = assay: Antinociceptive activity in C57BL/6 mouse assessed as increase in latency time to tail flick at 1 to 10 mg/kg, ip measured at 30 min interval by warm water tail withdrawal assay; assay type: functional, organism-based
In short: (§3)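 Adult male C57BL/6 mice, 20–30 g, 8–16 weeks. Saline ip, baseline read 30 min later. Then three increasing ip doses every 30 min, in water or 1:1:8 ethanol:Alkumuls:water, giving cumulative 1, 3.2 and 10 mg/kg. Tail tip (2–3 cm) put in 50 °C water 30 min after each injection; latency to withdraw or flick read, 20 s cutoff; n = 3.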

[8] = molecular target: T3, Kappa-type opioid receptor; assay: Agonist activity at human KOR expressed in CHO cell membranes after 1 hr by [35S]GTPgammaS assay; assay type: functional; in short: as §1
Mus musculus [9] = assay: Antinociceptive activity in C57BL/6 mouse assessed as time duration of action at 10 mg/kg, ip by warm water tail withdrawal assay; assay type: functional
In short: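 Male C57BL/6 mice given a single 10 mg/kg ip dose. Tail-withdrawal latency in 50 °C water (2–3 cm tail tip, 20 s cutoff) read at varying times after dosing to follow duration of antinociception; n = 3.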

Mus musculus [10] = assay: Antinociceptive activity in C57BL/6 mouse assessed as latency time to tail flick at 10 mg/kg, ip measured at 30 min interval by warm water tail withdrawal assay; assay type: functional; in short: as §3
[11] = molecular target: Delta-type opioid receptor (Rattus norvegicus) (UniProt P33533); assay: Agonist activity at rat DOR transfected in rat C6 cell membranes at 10 uM after 1 hr by [35S]GTPgammaS assay relative to DPDPE; assay type: functional; in short: as §1
[12] = molecular target: T3, Kappa-type opioid receptor; assay: Agonist activity at human KOR expressed in CHO cell membranes at 10 uM after 1 hr by [35S]GTPgammaS assay relative to U69,593; assay type: functional; in short: as §1

Chain of Delta-type opioid receptor (Rattus norvegicus) (P33533 whole entry): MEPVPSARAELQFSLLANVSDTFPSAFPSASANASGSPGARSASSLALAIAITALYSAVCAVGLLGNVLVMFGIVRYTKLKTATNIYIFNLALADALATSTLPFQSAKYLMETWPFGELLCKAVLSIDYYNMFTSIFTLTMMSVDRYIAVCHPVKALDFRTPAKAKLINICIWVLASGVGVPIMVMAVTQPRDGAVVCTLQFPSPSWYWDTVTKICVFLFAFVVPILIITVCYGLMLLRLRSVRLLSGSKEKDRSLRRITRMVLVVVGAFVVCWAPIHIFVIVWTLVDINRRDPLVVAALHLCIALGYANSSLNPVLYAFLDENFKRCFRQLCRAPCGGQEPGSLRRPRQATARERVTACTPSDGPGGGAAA
T2 sequence (P33533 whole entry): as above
T1 sequence (P33535 whole entry): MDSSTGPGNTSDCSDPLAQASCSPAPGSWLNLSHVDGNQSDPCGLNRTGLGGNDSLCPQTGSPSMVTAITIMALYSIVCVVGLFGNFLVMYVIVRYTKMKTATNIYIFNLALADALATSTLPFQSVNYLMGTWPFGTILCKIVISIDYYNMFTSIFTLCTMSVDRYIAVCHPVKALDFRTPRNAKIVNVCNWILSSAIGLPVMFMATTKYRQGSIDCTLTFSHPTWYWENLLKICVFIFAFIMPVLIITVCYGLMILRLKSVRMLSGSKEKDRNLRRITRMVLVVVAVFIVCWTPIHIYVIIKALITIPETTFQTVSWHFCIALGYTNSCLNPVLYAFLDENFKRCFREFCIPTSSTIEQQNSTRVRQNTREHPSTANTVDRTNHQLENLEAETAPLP
Chain of Mu-type opioid receptor (Rattus norvegicus) (P33535 whole entry): as above
T3 sequence (P41145 whole entry): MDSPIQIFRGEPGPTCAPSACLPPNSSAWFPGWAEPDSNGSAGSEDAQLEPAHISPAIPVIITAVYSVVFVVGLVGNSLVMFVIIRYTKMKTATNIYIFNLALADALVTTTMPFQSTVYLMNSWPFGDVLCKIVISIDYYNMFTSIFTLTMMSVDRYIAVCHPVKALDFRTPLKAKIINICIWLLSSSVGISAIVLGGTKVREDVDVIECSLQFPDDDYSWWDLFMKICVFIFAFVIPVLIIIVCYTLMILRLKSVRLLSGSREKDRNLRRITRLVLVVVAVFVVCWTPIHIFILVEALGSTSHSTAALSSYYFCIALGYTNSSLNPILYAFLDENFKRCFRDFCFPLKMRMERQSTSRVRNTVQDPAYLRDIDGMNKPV

Compound	EC50 (Mu-type opioid receptor [1]) [nM]	Ki [2] [nM]	EC50 ([3]; c6)	Emax [4] [%]	Ki (Mu-type opioid receptor [5]) [nM]	Ki [6] [nM]	Activity (Mus musculus [7])	EC50 ([8]; cho)	Time (Mus musculus [9]) [h]	EC50 ([3]; read-out: EC50) [nM]	Time (Mus musculus [10]) [s]	Emax [11] [%]	Emax [12] [%]	EC50 ([8]; read-out: EC50) [nM]
COC(=O)N1CC[C@@H](NC(=O)[C@@H](N)Cc2c(C)cc(O)cc2C)c2cc(Cc3ccc4ccccc4c3)ccc21	0.39	1	Not Active	110	0.32	190	inactive	Not Active						
COC(=O)N1CC[C@@H](NC(=O)[C@@H](N)Cc2c(C)cc(O)cc2C)c2cc(Cc3ccccc3)ccc21	0.78	0.51		95	0.19	29			1	14	20	40	28	250
Cc1cc(O)cc(C)c1C[C@H](N)C(=O)N[C@@H]1CCN(C(=O)C2CC2)c2ccc(Cc3ccccc3)cc21	1.8	0.35		88	0.1	25				10	11	69	32	1000
Cc1cc(O)cc(C)c1C[C@H](N)C(=O)N[C@@H]1CCN(CC(N)=O)c2ccc(Cc3ccccc3)cc21	1.5	2		99	0.23	4.3	inactive			270		34	49	380
CCOC(=O)CN1CC[C@@H](NC(=O)[C@@H](N)Cc2c(C)cc(O)cc2C)c2cc(Cc3ccccc3)ccc21	5.1	0.58		79	0.37	15				15		34	24	> 1300
Cc1cc(O)cc(C)c1C[C@H](N)C(=O)N[C@@H]1CCN(C(=O)C(C)C)c2ccc(Cc3ccccc3)cc21	9.6	0.53		95	0.38	76	inactive			25		52	41	> 1300
CCC(=O)N1CC[C@@H](NC(=O)[C@@H](N)Cc2c(C)cc(O)cc2C)c2cc(Cc3ccc4ccccc4c3)ccc21	13	0.21	Not Active	75	0.28	58	inactive						15	> 1400
CCCC(=O)N1CC[C@@H](NC(=O)[C@@H](N)Cc2c(C)cc(O)cc2C)c2cc(Cc3ccccc3)ccc21	3.5	1		53	0.1	50				8.1		44	22	> 1200
